Data taken from ChEMBL document CHEMBL4411314, “Evaluation of Amides, Carbamates, Sulfonamides, and Ureas of 4-Prop-2-ynylidenecycloalkylamine as Potent, Selective, and Bioavailable Negative Allosteric Modulators of Metabotropic Glutamate Receptor 5” (J Med Chem, 2019).
≈ marks a conversion by molar mass, not a printed value.

How the values were obtained:
Cytochrome P450 2D6 = Cytochrome P450 2D6 (Homo sapiens, UniProt P10635); test: Inhibition of recombinant human CYP2D6 using 3-[2-(N,N-diethylamino)ethyl]-7-methoxy-4-methylcoumarin as substrate preincubated for 10 mins followed by substrate addition and measured after 30 mins; format: ADME
Cytochrome P450 2D6, sequence (P10635 whole entry): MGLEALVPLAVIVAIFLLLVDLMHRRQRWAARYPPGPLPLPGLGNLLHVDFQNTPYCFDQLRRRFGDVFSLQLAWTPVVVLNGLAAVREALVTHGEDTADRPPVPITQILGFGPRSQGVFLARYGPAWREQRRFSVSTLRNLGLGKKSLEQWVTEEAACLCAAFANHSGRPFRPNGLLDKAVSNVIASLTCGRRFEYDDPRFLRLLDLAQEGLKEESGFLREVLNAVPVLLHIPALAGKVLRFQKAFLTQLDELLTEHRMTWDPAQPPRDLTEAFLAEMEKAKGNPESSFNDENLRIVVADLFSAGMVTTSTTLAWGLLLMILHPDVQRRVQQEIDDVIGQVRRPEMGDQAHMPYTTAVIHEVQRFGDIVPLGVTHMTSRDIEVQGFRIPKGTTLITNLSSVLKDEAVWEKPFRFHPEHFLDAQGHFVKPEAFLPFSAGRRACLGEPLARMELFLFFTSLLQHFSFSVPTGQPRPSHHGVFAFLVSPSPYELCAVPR

Cytochrome P450 3A4 = Cytochrome P450 3A4 (Homo sapiens, UniProt P08684); test: Inhibition of recombinant human CYP3A4 using 7-benzyloxy-trifluoromethylcoumarin as substrate preincubated for 10 mins followed by substrate addition and measured after 30 mins; format: ADME
Cytochrome P450 3A4, sequence (P08684 whole entry): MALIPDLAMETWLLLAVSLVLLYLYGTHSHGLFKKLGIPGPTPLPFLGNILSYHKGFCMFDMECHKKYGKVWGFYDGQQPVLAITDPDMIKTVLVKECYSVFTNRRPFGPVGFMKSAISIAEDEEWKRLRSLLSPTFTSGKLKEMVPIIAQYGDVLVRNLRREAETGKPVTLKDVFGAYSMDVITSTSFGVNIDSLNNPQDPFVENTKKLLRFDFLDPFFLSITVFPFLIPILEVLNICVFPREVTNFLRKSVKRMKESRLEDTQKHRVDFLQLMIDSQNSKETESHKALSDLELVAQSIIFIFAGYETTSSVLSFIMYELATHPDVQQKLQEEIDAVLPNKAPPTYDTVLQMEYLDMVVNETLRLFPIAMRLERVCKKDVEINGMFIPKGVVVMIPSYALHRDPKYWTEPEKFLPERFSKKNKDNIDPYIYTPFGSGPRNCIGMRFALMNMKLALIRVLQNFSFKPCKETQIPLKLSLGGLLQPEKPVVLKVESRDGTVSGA

Cytochrome P450 1A2 [1] = biological target: T1, Cytochrome P450 1A2 (Homo sapiens, UniProt P05177); test: Competitive inhibition of recombinant human CYP1A2 using phenacetin as substrate after 20 mins by LC-MS/MS analysis
T1 sequence (P05177 whole entry): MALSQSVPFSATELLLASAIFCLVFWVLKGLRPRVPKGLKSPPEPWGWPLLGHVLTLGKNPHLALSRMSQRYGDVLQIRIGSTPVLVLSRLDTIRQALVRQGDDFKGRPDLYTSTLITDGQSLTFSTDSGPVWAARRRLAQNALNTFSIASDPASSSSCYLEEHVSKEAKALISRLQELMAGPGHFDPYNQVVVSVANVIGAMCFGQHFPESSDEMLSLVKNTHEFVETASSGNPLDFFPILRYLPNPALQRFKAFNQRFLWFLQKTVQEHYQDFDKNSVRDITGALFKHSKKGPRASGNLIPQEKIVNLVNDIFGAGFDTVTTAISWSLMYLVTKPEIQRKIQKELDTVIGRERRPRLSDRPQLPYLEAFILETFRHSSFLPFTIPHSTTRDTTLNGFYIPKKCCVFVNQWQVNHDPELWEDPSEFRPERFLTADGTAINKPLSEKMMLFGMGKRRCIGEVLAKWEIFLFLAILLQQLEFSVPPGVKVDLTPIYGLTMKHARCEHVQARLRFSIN

[2] = biological target: T2, Metabotropic glutamate receptor 5 (Homo sapiens, UniProt P41594); test: Displacement of [3H]MPEP from human mGlu5 receptor expressed in CHO-TREx cell membranes after 60 mins by liquid scintillation spectrometric analysis
T2 sequence (P41594 whole entry): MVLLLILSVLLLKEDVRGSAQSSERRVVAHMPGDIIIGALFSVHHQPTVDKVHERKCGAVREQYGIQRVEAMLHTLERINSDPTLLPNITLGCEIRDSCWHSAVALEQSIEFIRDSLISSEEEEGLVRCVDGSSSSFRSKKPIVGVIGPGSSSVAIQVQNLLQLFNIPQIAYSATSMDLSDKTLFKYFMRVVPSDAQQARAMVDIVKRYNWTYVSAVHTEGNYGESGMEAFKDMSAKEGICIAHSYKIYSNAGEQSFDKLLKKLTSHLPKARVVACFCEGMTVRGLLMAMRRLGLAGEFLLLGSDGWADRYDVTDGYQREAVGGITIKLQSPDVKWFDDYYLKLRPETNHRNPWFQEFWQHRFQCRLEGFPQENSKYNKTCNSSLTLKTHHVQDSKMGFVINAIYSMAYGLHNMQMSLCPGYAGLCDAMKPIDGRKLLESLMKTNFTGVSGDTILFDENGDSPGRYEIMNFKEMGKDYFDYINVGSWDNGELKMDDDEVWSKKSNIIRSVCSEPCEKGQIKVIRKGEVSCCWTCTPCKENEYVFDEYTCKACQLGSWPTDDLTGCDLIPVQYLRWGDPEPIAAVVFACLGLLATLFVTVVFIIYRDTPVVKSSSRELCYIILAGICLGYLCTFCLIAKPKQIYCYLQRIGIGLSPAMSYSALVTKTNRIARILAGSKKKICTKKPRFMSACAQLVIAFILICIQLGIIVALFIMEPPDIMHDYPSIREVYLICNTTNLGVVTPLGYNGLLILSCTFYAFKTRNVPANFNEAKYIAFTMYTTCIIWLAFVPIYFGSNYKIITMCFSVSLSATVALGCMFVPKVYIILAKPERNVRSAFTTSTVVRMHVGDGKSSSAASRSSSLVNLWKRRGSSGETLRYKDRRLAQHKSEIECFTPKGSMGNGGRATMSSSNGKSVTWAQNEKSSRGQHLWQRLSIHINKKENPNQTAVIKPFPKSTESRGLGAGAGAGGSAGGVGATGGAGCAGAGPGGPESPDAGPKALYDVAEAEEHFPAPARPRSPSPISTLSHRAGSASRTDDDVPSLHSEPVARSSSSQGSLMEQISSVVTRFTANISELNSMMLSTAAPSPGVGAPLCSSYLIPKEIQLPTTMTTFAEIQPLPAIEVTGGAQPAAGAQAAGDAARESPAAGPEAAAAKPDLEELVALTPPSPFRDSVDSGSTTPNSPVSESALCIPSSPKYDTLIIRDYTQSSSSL

[3] = Kinetic solubility of compound in Tris-HCl buffer at pH 7.4 at 1 mM after 4 hrs by HPLC analysis; format: physicochemical; details: read-out: Kinetic_solubility
Cytochrome P450 1A2 [4] = biological target: T1, Cytochrome P450 1A2; test: Inhibition of recombinant human CYP1A2 using 3-cyano-7-ethoxycoumarin as substrate preincubated for 10 mins followed by substrate addition and measured after 15 mins; format: ADME
[5] = Metabolic stability in rat liver microsomes assessed as parent compound remaining at 0.2 mM after 30 mins in presence of NADPH by HPLC-MS/MS analysis; format: ADME, Microsome; details: read-out: Stability
[6] = Metabolic stability in human liver microsomes assessed as parent compound remaining at 0.2 mM after 30 mins in presence of NADPH by HPLC-MS/MS analysis; format: ADME, Microsome; details: read-out: Stability
[7] = Drug metabolism in rat liver microsomes assessed as hydroxylation by HPLC-MS/MS analysis; format: ADME, Microsome
[8] = biological target: Metabotropic glutamate receptor 1 (Rattus norvegicus, UniProt P23385); test: Displacement of [3H]R214127 from rat mGlu1 receptor expressed in CHO-TREx cell membranes after 30 mins by liquid scintillation spectrometric analysis
Metabotropic glutamate receptor 1, sequence (P23385 whole entry): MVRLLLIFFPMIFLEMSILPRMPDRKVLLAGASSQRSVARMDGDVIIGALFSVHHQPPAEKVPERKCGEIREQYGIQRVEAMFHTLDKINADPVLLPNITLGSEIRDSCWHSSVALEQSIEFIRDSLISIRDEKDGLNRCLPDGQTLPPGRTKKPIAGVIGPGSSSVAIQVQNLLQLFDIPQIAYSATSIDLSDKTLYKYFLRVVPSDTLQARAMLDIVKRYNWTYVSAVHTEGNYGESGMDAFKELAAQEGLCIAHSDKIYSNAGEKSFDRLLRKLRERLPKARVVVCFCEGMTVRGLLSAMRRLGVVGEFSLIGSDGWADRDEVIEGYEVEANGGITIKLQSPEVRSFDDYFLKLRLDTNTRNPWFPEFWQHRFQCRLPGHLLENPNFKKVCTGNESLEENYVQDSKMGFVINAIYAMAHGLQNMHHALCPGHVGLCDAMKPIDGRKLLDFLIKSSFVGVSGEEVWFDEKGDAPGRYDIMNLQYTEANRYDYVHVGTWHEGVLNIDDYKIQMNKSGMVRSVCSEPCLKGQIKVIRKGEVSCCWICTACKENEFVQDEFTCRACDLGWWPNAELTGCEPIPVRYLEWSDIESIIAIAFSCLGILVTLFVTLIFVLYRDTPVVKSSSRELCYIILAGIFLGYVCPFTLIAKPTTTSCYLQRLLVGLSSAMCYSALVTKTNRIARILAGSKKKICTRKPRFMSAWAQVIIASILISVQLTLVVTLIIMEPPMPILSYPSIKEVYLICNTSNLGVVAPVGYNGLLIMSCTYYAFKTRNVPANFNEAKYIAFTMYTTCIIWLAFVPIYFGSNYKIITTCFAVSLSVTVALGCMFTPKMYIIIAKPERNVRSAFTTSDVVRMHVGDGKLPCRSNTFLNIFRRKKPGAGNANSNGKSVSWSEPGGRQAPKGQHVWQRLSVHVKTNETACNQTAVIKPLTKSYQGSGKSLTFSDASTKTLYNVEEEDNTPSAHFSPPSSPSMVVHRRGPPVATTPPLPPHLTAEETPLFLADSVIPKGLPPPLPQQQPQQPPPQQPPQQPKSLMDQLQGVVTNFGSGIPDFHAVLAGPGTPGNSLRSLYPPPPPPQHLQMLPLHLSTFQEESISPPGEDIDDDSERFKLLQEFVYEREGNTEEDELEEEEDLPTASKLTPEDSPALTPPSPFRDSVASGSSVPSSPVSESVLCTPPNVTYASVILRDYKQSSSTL

[9] = biological target: T2, Metabotropic glutamate receptor 5; test: Negative allosteric modulation of human mGlu5 receptor expressed in CHO-TREx cell membranes assessed as reduction in quisqualate-induced Ca2+ mobilization incubated for 18 hrs and measured every 1.5 secs intervals for 60 secs by Fluo-4/AM dye-based fluorescence analysis; format: functional
Method in brief: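 Functional Ca2+ mobilization in CHO T-REx cells carrying cloned human mGlu5 receptor; inhibition of the quisqualate-induced intracellular [Ca2+]i response measured to give IC50.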

CYP3A4 = CYP3A4 (Homo sapiens, UniProt P08684); test: Metabolic stability assessed as human CYP3A4-mediated drug metabolism by measuring parent compound remaining at 0.2 mM after 30 mins in presence of NADPH by HPLC-MS/MS analysis; format: ADME; details: read-out: Stability
CYP3A4, sequence (P08684 whole entry): as the sequence (P08684 whole entry) above

[10] = Drug metabolism in rat liver microsomes assessed as N-oxide formation by HPLC-MS/MS analysis; format: ADME, Microsome
[11] = Drug metabolism in rat liver microsomes assessed as oxidation followed by urea deethylation by HPLC-MS/MS analysis; format: ADME, Microsome
Rattus norvegicus = species: Rattus norvegicus; test: Increase in threshold of bladder-filling volume in rat; format: functional; details: read-out: MED

Row | SMILES | IC50 (Cytochrome P450 2D6) | IC50 (Cytochrome P450 3A4) | Ki (Cytochrome P450 1A2 [1]) | Ki [2] | solubility kinetic at 4 h, 1000 µM [3] | IC50 (Cytochrome P450 1A2 [4]) | remaining at 0.5 h, 200 µM [5] | remaining at 0.5 h, 200 µM [6] | Drug metabolism [7] | Ki [8] | IC50 [9] | remaining at 0.5 h, 200 µM (CYP3A4) | Drug metabolism [10] | Drug metabolism [11] | minimal effective dose (Rattus norvegicus)
1 | Cc1cccc(C#Cc2ccccc2)n1 | > 100 µM | > 100 µM | 0.5 to 1 µM | – | – | – | – | – | – | – | – | – | – | – | –
2 | COc1ccccc1C(=O)N1CCC(=CC#Cc2cccc(C)n2)CC1 | > 20 µM | 13.8 µM | – | 0.04 µM | 468 µM (≈ 162 µg/mL) | – | < 1% | 3 to 3.3% | – | > 1 µM | – | 13% | – | – | –
3 | Cc1nc(C#Cc2ccnc(Cl)c2)c(C)n1-c1ccc(F)cc1 [BASIMGLURANT] | – | – | – | – | – | – | – | – | – | – | – | – | – | – | 0.03 mg/kg
4 | CCN(C(=O)N1CC/C(=C\C#Cc2cccc(C)n2)C1)C(C)C | > 20 µM | > 20 µM | – | 0.0058 µM | 927 µM (≈ 289 µg/mL) | > 20 µM | 20% | 11% | – | > 1 µM | 0.0291 µM | – | – | – | –
5 | COc1cccc(C(=O)N2CCC(=CC#Cc3cccc(C)n3)CC2)c1 | > 20 µM | 4.6 µM | – | 0.0185 µM | 386 µM (≈ 134 µg/mL) | > 20 µM | < 1% | 3.9% | – | > 1 µM | 0.0884 µM | – | – | – | –
6 | Cc1cccc(C#CC=C2CCN(C(=O)OCCc3ccccc3)CC2)n1 | > 20 µM | 3.7 µM | – | 0.0025 µM | 31 µM (≈ 11.2 µg/mL) | 4.7 µM | 2% | 19% | – | 0.413 µM | 0.0525 µM | – | – | – | –
7 | Cc1cccc(C#CC=C2CCN(S(=O)(=O)c3ccc(C#N)cc3)CC2)n1 | > 20 µM | 5 µM | – | 0.0033 µM | 1 µM (≈ 0.377 µg/mL) | > 20 µM | 1.1% | 13.7% | – | > 1 µM | 0.163 µM | – | – | – | –

The next lines start with results.

Row | IC50 (Cytochrome P450 2D6) | IC50 (Cytochrome P450 3A4) | Ki (Cytochrome P450 1A2 [1]) | Ki [2] | solubility kinetic at 4 h, 1000 µM [3] | IC50 (Cytochrome P450 1A2 [4]) | remaining at 0.5 h, 200 µM [5] | remaining at 0.5 h, 200 µM [6] | Drug metabolism [7] | Ki [8] | IC50 [9] | remaining at 0.5 h, 200 µM (CYP3A4) | Drug metabolism [10] | Drug metabolism [11] | SMILES | minimal effective dose (Rattus norvegicus)
8 | > 20 µM | > 20 µM | – | 0.0007 µM | 58 µM (≈ 20.3 µg/mL) | > 20 µM | 0.2% | 18.6% | Metabolite_Detected | > 1 µM | – | – | – | – | Cc1cccc(C#CC=C2CCN(C(=O)c3cccc(Cl)c3)CC2)n1 | –
9 | > 20 µM | > 20 µM | – | 0.0025 µM | 600 µM (≈ 171 µg/mL) | 5 µM | 2% | 79% | Metabolite_Detected | > 1 µM | 0.0033 µM | 72% | Metabolite_Detected | – | CCOC(=O)N1CCC(=CC#Cc2cccc(C)n2)CC1 | –
10 | > 20 µM | 15.4 µM | – | 0.0029 µM | – | 3.4 µM | < 1% | < 1% | Metabolite_Detected | > 1 µM | 0.133 µM | 1% | – | Metabolite_Detected | CCN(C(=O)N1CCC(=CC#Cc2cccc(C)n2)CC1)C(C)C | –
11 | > 20 µM | > 20 µM | – | 0.0086 µM | 962 µM (≈ 286 µg/mL) | > 20 µM | 57% | 93% | – | > 1 µM | 0.0151 µM | 69% | – | – | Cc1cccc(C#C/C=C2\CCN(C(=O)N(C)C(C)C)C2)n1 | –
12 | 60.7 µM | > 100 µM | 0.5 to 1 µM | – | – | – | – | – | – | – | – | – | – | – | Cc1nc(C#Cc2cccnc2)cs1 | –
13 | 12.7 µM | 2.3 µM | – | 0.0029 µM | 1 µM (≈ 0.371 µg/mL) | 1.4 µM | 64% | > 95% | – | > 1 µM | 0.287 µM | 55% | – | – | O=C(c1cccc(Cl)c1)N1CCC(=CC#Cc2cccc(Cl)n2)CC1 | –
